In ChEMBL document CHEMBL1124009 (J Med Chem, 1988):

Columns and labels:
[1] = molecular target: Opioid receptors; mu & delta (Rattus norvegicus) (UniProt P33533+P33535); assay: Ratio of selective binding affinity of mu receptor to that of delta opioid receptor; type: protein assay
[2] = Ratio of selective binding affinity of mu receptor to that of somatostatin receptor
[3] = molecular target: Delta-type opioid receptor (Rattus norvegicus, UniProt P33533); assay: Binding affinity in competition with [3H]- DPDPE in Opioid receptor delta 1 binding to rat brain membrane
Delta-type opioid receptor, sequence (P33533 whole entry): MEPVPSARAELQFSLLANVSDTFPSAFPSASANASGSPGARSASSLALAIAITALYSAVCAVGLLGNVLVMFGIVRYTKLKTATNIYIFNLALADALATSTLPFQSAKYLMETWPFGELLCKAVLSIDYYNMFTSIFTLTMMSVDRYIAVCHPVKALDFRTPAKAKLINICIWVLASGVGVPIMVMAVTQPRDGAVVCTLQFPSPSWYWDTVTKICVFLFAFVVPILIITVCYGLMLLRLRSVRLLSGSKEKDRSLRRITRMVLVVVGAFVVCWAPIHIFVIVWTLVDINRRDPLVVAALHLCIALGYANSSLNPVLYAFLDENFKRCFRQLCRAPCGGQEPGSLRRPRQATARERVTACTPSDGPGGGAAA
Outline: (§1)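 Brains (minus cerebellum) of male Sprague–Dawley rats (200–250 g) were homogenized, preincubated 30 min at 25 °C and centrifuged twice at 43000g. Homogenate at 0.5% final was incubated with 0.5 nM [3H]CTOP (μ) or 1.0 nM [3H]DPDPE (δ) in 50 mM Tris-HCl pH 7.4 with 5 mM MgCl2, BSA 1 mg/mL and 100 μM PMSF, 120 min at 25 °C, in duplicate. Nonspecific binding was taken with 1 μM naloxone; bound label was filtered and scintillation counted; curves were fit by nonlinear least squares.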

Mu-type opioid receptor = Mu-type opioid receptor (Rattus norvegicus, UniProt P33535); assay: Binding affinity in competition with [3H]- CTOP in Opioid receptor mu 1 binding to rat brain membrane; outline: as §1
Mu-type opioid receptor, sequence (P33535 whole entry): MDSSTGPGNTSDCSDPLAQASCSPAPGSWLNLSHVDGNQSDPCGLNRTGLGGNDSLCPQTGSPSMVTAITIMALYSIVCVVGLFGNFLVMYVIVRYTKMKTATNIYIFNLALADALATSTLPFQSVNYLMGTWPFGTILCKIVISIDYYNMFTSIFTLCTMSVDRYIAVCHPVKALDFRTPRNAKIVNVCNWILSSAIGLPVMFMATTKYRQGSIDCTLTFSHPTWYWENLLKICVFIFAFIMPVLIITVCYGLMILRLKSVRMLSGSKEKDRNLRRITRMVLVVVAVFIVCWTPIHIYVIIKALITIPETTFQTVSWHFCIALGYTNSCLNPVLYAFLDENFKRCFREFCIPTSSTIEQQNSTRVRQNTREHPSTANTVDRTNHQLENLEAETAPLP

Somatostatin receptor = assay: Binding affinity in competition with [125I]- CGP-23996 in somatostatin receptor binding to rat brain membrane
Outline: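 Rat whole-brain membranes (adult male Sprague–Dawley) at 1.0% final tissue were incubated with 0.2 nM [125I]CGP 23,996 and analogues at 100–0.3 μM. Buffer was 50 mM Tris pH 7.4 with 2.0 mg/mL BSA, 20 μg/mL bacitracin and 5 mM MgCl2. Incubation ran 1 h at 37 °C and ended by rapid filtration through BSA-soaked GF/B filters.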

Opioid receptors; mu & delta (Rattus norvegicus), sequence (P33533 whole entry, looked up): as the sequence (P33533 whole entry) above
Opioid receptors; mu & delta (Rattus norvegicus), sequence (P33535 whole entry, looked up): as the sequence (P33535 whole entry) above

| SMILES | IC50 [3] [µM] | IC50 (Mu-type opioid receptor) [µM] | IC50 (Somatostatin receptor) [µM] | also measured |
| --- | --- | --- | --- | --- |
| C[C@@H](O)[C@@H]1NC(=O)[C@H](CCCCN)NC(=O)C(Cc2c[nH]c3ccccc23)NC(=O)[C@H](Cc2ccc(O)cc2)NC(=O)[C@@H](NC(=O)[C@H](N)Cc2ccccc2)CSSC(C)(C)[C@@H](C(=O)N[C@@H](CO)C(N)=O)NC1=O (stereo in doubt) [listing 1 of 2 here] | – | – | – | Ratio [1]: > 490; Ratio [2]: 94 |
| C[C@@H](O)[C@@H]1NC(=O)[C@H](CCCCN)NC(=O)C(Cc2c[nH]c3ccccc23)NC(=O)[C@H](Cc2ccc(O)cc2)NC(=O)[C@@H](NC(=O)[C@H]2Cc3ccccc3CN2)CSSC(C)(C)[C@@H](C(=O)N[C@@H](CO)C(N)=O)NC1=O (stereo in doubt) [listing 1 of 3 here] | – | – | – | Ratio [1]: 491; Ratio [2]: 192 |
| C[C@@H](O)[C@@H]1NC(=O)[C@H](CCCCN)NC(=O)C(Cc2c[nH]c3ccccc23)NC(=O)[C@H](Cc2ccc(O)cc2)NC(=O)[C@@H](NC(=O)[C@H](N)Cc2ccccc2)CSSC(C)(C)[C@@H](C(=O)N[C@@H](CC(N)=O)C(N)=O)NC1=O (stereo in doubt) [listing 1 of 2 here] | > 10 | 0.13 | – | – |
| CN[C@H](Cc1ccccc1)C(=O)N[C@H]1CSSC(C)(C)[C@@H](C(=O)N[C@H](C(N)=O)[C@@H](C)O)NC(=O)[C@H]([C@@H](C)O)NC(=O)[C@H](CCCN)NC(=O)C(Cc2c[nH]c3ccccc23)NC(=O)[C@H](Cc2ccc(O)cc2)NC1=O (stereo in doubt) [listing 1 of 3 here] | – | – | – | Ratio [1]: > 35; Ratio [2]: 28 |
| C[C@@H](O)[C@@H]1NC(=O)[C@H](CCCCN)NC(=O)C(Cc2c[nH]c3ccccc23)NC(=O)[C@H](Cc2ccc(O)cc2)NC(=O)[C@@H](NC(=O)[C@H](N)Cc2ccccc2)CSSC(C)(C)[C@@H](C(N)=O)NC1=O (stereo in doubt) [listing 1 of 2 here] | – | – | 1.942 | – |
| C[C@@H](O)[C@H](NC(=O)[C@H]1NC(=O)[C@H]([C@@H](C)O)NC(=O)[C@H](CCCN)NC(=O)C(Cc2c[nH]c3ccccc23)NC(=O)[C@@H](Cc2ccc(O)cc2)NC(=O)[C@@H](NC(=O)[C@H]2Cc3ccccc3CN2C(=O)CN)CSSC1(C)C)C(N)=O (stereo in doubt) [listing 1 of 2 here] | 5.35 | 0.278 | – | – |
| C[C@@H](O)[C@H](NC(=O)[C@H]1NC(=O)[C@H]([C@@H](C)O)NC(=O)[C@H](CCCN)NC(=O)[C@@H](Cc2c[nH]c3ccccc23)NC(=O)[C@H](Cc2ccc(O)cc2)NC(=O)[C@@H](NC(=O)[C@H](N)Cc2ccccc2)CSSC1(C)C)C(N)=O | 5.6 | – | – | – |
| C[C@@H](O)[C@@H]1NC(=O)[C@H](CCCCN)NC(=O)C(Cc2c[nH]c3ccccc23)NC(=O)[C@H](Cc2ccc(O)cc2)NC(=O)[C@@H](NC(=O)[C@H](N)Cc2ccccc2)CSSC(C)(C)[C@@H](C(=O)N[C@@H](CC(=O)O)C(N)=O)NC1=O (stereo in doubt) [listing 1 of 2 here] | – | – | 8.3 | – |
| C[C@@H](O)[C@@H]1NC(=O)[C@H](CCCN)NC(=O)C(Cc2c[nH]c3ccccc23)NC(=O)[C@H](Cc2ccc(O)cc2)NC(=O)[C@@H](NC(=O)[C@H](N)Cc2ccccc2)CSSC(C)(C)[C@@H](C(N)=O)NC1=O (stereo in doubt) [listing 1 of 2 here] | > 10 | 0.187 | – | – |
| C[C@@H](O)[C@H](NC(=O)[C@@H]1NC(=O)[C@H](CCCCN)NC(=O)C(Cc2c[nH]c3ccccc23)NC(=O)[C@H](Cc2ccc(O)cc2)NC(=O)[C@@H](NC(=O)[C@@H](N)Cc2ccccc2)CSSC1(C)C)C(N)=O (stereo in doubt) [listing 1 of 2 here] | > 10 | – | – | – |
| C[C@@H](O)[C@@H]1NC(=O)[C@H](CCCN)NC(=O)C(Cc2c[nH]c3ccccc23)NC(=O)[C@H](Cc2ccc(O)cc2)NC(=O)[C@@H](NC(=O)[C@H](N)Cc2ccccc2)CSSC(C)(C)[C@@H](C(N)=O)NC1=O (stereo in doubt) [listing 2 of 2 here] | – | – | 47.273 | – |
| C[C@@H](O)[C@H](NC(=O)[C@H]1NC(=O)[C@H](CC(N)=O)NC(=O)[C@H](Cc2ccccc2)NC(=O)[C@@H](NC(=O)[C@H](N)Cc2ccc(O)cc2)CSSC1(C)C)C(N)=O | ≥ 10 | 7.47 | – | – |
| C[C@@H](O)[C@H](NC(=O)[C@H]1NC(=O)[C@H]([C@@H](C)O)NC(=O)[C@H](CCCN=C(N)N)NC(=O)[C@@H](Cc2c[nH]c3ccccc23)NC(=O)[C@H](Cc2ccc(O)cc2)NC(=O)[C@@H](NC(=O)[C@H](N)Cc2ccccc2)CSSC1(C)C)C(N)=O | 5.31 | 0.0021 | – | – |
| C[C@@H](O)[C@H](NC(=O)[C@H]1NC(=O)[C@H](CCCCN)NC(=O)C(Cc2c[nH]c3ccccc23)NC(=O)[C@@H](Cc2ccc(O)cc2)NC(=O)[C@@H](NC(=O)[C@H]2Cc3ccccc3CN2)CSSC1(C)C)C(N)=O (stereo in doubt) [listing 1 of 2 here] | > 10 | 9.41 | – | – |
| C[C@@H](O)[C@@H]1NC(=O)[C@H](CCCCN)NC(=O)C(Cc2c[nH]c3ccccc23)NC(=O)[C@H](Cc2ccc(O)cc2)NC(=O)[C@@H](NC(=O)[C@H](N)Cc2ccccc2)CSSC(C)(C)[C@@H](C(=O)N[C@@H](CO)C(N)=O)NC1=O (stereo in doubt) [listing 2 of 2 here] | – | – | 1.888 | – |
| C[C@@H](O)[C@H](NC(=O)[C@@H]1NC(=O)[C@H](CCCCN)NC(=O)C(Cc2c[nH]c3ccccc23)NC(=O)[C@H](Cc2ccc(O)cc2)NC(=O)[C@@H](NC(=O)[C@@H](N)Cc2ccccc2)CSSC1(C)C)C(N)=O (stereo in doubt) [listing 2 of 2 here] | – | – | 6.103 | – |
| C[C@@H](O)[C@@H]1NC(=O)[C@H](CCCCN)NC(=O)C(Cc2c[nH]c3ccccc23)NC(=O)[C@H](Cc2ccc(O)cc2)NC(=O)[C@@H](NC(=O)[C@H](N)Cc2ccccc2)CSSC(C)(C)[C@@H](C(=O)N[C@@H](CC(=O)O)C(N)=O)NC1=O (stereo in doubt) [listing 2 of 2 here] | > 10 | 3.47 | – | – |
| C[C@@H](O)[C@@H]1NC(=O)[C@H](CCCCN)NC(=O)C(Cc2c[nH]c3ccccc23)NC(=O)[C@H](Cc2ccc(O)cc2)NC(=O)[C@@H](NC(=O)[C@H]2Cc3ccccc3CN2)CSSC(C)(C)[C@@H](C(=O)N[C@@H](CO)C(N)=O)NC1=O (stereo in doubt) [listing 2 of 3 here] | – | – | 1.499 | – |
| CN[C@H](Cc1ccccc1)C(=O)N[C@H]1CSSC(C)(C)[C@@H](C(=O)N[C@H](C(N)=O)[C@@H](C)O)NC(=O)[C@H]([C@@H](C)O)NC(=O)[C@H](CCCN)NC(=O)C(Cc2c[nH]c3ccccc23)NC(=O)[C@H](Cc2ccc(O)cc2)NC1=O (stereo in doubt) [listing 2 of 3 here] | – | – | 8.054 | – |
| C[C@@H](O)[C@H](NC(=O)[C@H]1NC(=O)[C@H]([C@@H](C)O)NC(=O)[C@H](CCCN)NC(=O)C(Cc2c[nH]c3ccccc23)NC(=O)[C@@H](Cc2ccc(O)cc2)NC(=O)[C@@H](NC(=O)[C@H]2Cc3ccccc3CN2C(=O)CN)CSSC1(C)C)C(N)=O (stereo in doubt) [listing 2 of 2 here] | – | – | 19.408 | – |
| C[C@@H](O)[C@@H]1NC(=O)[C@H](CCCCN)NC(=O)C(Cc2c[nH]c3ccccc23)NC(=O)[C@H](Cc2ccc(O)cc2)NC(=O)[C@@H](NC(=O)[C@H](N)Cc2ccccc2)CSSC(C)(C)[C@@H](C(=O)N[C@@H](CC(N)=O)C(N)=O)NC1=O (stereo in doubt) [listing 2 of 2 here] | – | – | 1.801 | – |
| C[C@@H](O)[C@H](NC(=O)[C@H]1NC(=O)[C@H]([C@@H](C)O)NC(=O)[C@H](CCCCN)NC(=O)C(Cc2c[nH]c3ccccc23)NC(=O)[C@@H](Cc2ccc(O)cc2)NC(=O)[C@@H](NC(=O)[C@H]2Cc3ccccc3CN2)CSSC1(C)C)C(N)=O (stereo in doubt) | – | – | 0.949 | – |
| C[C@@H](O)[C@H](NC(=O)[C@@H]1NC(=O)[C@H]([C@@H](C)O)NC(=O)[C@@H](Cc2c[nH]c3ccccc23)NC(=O)[C@H](Cc2ccc(O)cc2)NC(=O)[C@@H](NC(=O)[C@H](N)Cc2ccccc2)CSSC1(C)C)C(N)=O | 7.82 | 10 | – | – |
| C[C@@H](O)[C@H](NC(=O)[C@H]1NC(=O)[C@H]([C@@H](C)O)NC(=O)[C@H](CCCCN)NC(=O)C(Cc2c[nH]c3ccccc23)NC(=O)[C@H](Cc2ccc(O)cc2)NC(=O)[C@@H](NC(=O)C(N)Cc2c[nH]c3ccccc23)CSSC1(C)C)C(N)=O (stereo in doubt) [listing 1 of 2 here] | – | – | 1.599 | – |
| C[C@@H](O)[C@@H]1NC(=O)[C@H](CCCCN)NC(=O)C(Cc2c[nH]c3ccccc23)NC(=O)[C@H](Cc2ccc(O)cc2)NC(=O)[C@@H](NC(=O)[C@H]2Cc3ccccc3CN2)CSSC(C)(C)[C@@H](C(=O)N[C@@H](CO)C(N)=O)NC1=O (stereo in doubt) [listing 3 of 3 here] | 3.83 | 0.0078 | – | – |
| C[C@@H](O)[C@@H]1NC(=O)[C@H](CCCCN)NC(=O)C(Cc2c[nH]c3ccccc23)NC(=O)[C@H](Cc2ccc(O)cc2)NC(=O)[C@@H](NC(=O)[C@H](N)Cc2ccccc2)CSSC(C)(C)[C@@H](C(N)=O)NC1=O (stereo in doubt) [listing 2 of 2 here] | > 10 | 0.115 | – | – |
| CN[C@H](Cc1ccccc1)C(=O)N[C@H]1CSSC(C)(C)[C@@H](C(=O)N[C@H](C(N)=O)[C@@H](C)O)NC(=O)[C@H]([C@@H](C)O)NC(=O)[C@H](CCCN)NC(=O)C(Cc2c[nH]c3ccccc23)NC(=O)[C@H](Cc2ccc(O)cc2)NC1=O (stereo in doubt) [listing 3 of 3 here] | > 10 | 0.284 | – | – |
| C[C@@H](O)[C@H](NC(=O)[C@H]1NC(=O)[C@H](CC(N)=O)NC(=O)[C@H](Cc2ccc(O)cc2)NC(=O)[C@@H](NC(=O)[C@H](N)Cc2ccccc2)CSSC1(C)C)C(N)=O | > 10 | – | – | – |
| C[C@@H](O)[C@H](NC(=O)[C@H]1NC(=O)[C@H](CCCCN)NC(=O)C(Cc2c[nH]c3ccccc23)NC(=O)[C@@H](Cc2ccc(O)cc2)NC(=O)[C@@H](NC(=O)[C@H]2Cc3ccccc3CN2)CSSC1(C)C)C(N)=O (stereo in doubt) [listing 2 of 2 here] | – | – | 13.61 | – |
| C[C@@H](O)[C@H](NC(=O)[C@H]1NC(=O)[C@H]([C@@H](C)O)NC(=O)[C@H](CCCCN)NC(=O)C(Cc2c[nH]c3ccccc23)NC(=O)[C@H](Cc2ccc(O)cc2)NC(=O)[C@@H](NC(=O)C(N)Cc2c[nH]c3ccccc23)CSSC1(C)C)C(N)=O (stereo in doubt) [listing 2 of 2 here] | > 10 | 0.0063 | – | – |
